# Experimental data of several laboratories.
# Read-out: DPPH scavenging
SMILES,technique,concentration,inhibition
Cc1ccc(C(C)C)cc1NC(=O)COC(=O)/C=C/c1ccc(Cl)cc1,,100 µg/mL,7.5%
CCN(O)N=Nc1ccc(S(=O)(=O)Nc2cc(C)on2)cc1,absorbance,300 µg/mL,40.5%
Cc1ccc(C(C)C)cc1NC(=O)COC(=O)c1ccc(O)cc1O,,100 µg/mL,2.4%
COc1cc(C=Cc2cc(-c3ccccc3)nc(O)n2)ccc1O,,25 µg/mL,50%
O=C1O[C@H]([C@@H](O)CO)C(O)=C1O,absorbance,40 µM,41.6%
Cc1ccc(C(C)C)cc1NC(=O)COC(=O)c1ccc(O)cc1,,100 µg/mL,1.7%
COc1cc(C=CC(=O)CC(c2ccc(N(C)C)cc2)n2ccnc2)ccc1O (stereo not drawn),,50 µg/mL,65.2%
O=S(=O)(Nc1nccs1)c1ccc(N=NN(O)c2ccccc2)cc1,absorbance,180 µg/mL,34.2%
Cc1ccc(C(C)C)cc1NC(=O)COC(=O)/C=C/c1ccccc1,,100 µg/mL,1.39%
COc1cc(C=Cc2cc(-c3ccc(N(C)C)cc3)nc(O)n2)ccc1O,,12.5 µg/mL,39.4%
Cc1cc(NS(=O)(=O)c2ccc(N=NN(O)c3ccccc3)cc2)no1,absorbance,20 µg/mL,21.8%
Cc1ccc(C(C)C)cc1NC(=O)COC(=O)/C=C/c1ccccc1O,,100 µg/mL,1.15%
CCCN(O)N=Nc1ccc(S(=O)(=O)Nc2cc(C)on2)cc1,absorbance,180 µg/mL,22.8%
Oc1ccc(Br)cc1C=NCCN1CCOCC1,absorbance,40 µM,10.1%
COc1cc(C=CC(=O)CC(c2ccc([N+](=O)[O-])cc2)n2ccnc2)ccc1O (stereo not drawn),,12.5 µg/mL,37.1%
CCN(O)N=Nc1ccc(S(=O)(=O)Nc2onc(C)c2C)cc1,absorbance,60 µg/mL,10.9%
O=C1O[C@H]([C@@H](O)CO)C(O)=C1O,,50 µg/mL,77.6%
Cc1ccc(N(O)N=Nc2ccc(S(=O)(=O)Nc3cc(C)on3)cc2)cc1,absorbance,60 µg/mL,19.9%
